T cell modulator – T cell immune modulators affecting CD8 T cell-vesicle binding; 2C CD8+ T cell-vesicle binding, flow cytometry; stronger effect = lower value; response (vesicle binding), % at 7 µM; hit rate 0.068% among 330,000; AID 2052;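 active = response, share of CD8 T cells binding vesicles, and their 90th percentile fluorescence all below set limits, cut at about 80% in these data, passing the limit was not always enough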;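 also: values below 100% mean blocked vesicle binding to the CD8+ T cells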
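incubation = binding step 1.5 h, 37 °C, antibody labelling 20 min, ice | test system = 2C mouse CD8+ T cells | read-out basis = percent CD8+ FL2 mean versus row control | controls = Peptide-free naked vesicles (low) and QL9 vesicles with 0.7% DMSO vehicle (high) | detection = flow cytometry of vesicle-bound cells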
procasp7 counter – counter-screen for procaspase-3 activators: activators of human procaspase-7; P55210; recombinant procaspase-7, Ac-DEVD-pNA absorbance 405 nm; D23A/D198A/D206A triple mutant, cannot self-cleave; scale: DMSO 0, 5 µM enzyme 100; activation, % at 8.5 µM; hit rate 0.093% among 330,000;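 active = percent activation above the screen-wide mean plus 3 SD, cut at about 25% in these data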
Target sequence (P55210 whole entry D23A/D198A/D206A): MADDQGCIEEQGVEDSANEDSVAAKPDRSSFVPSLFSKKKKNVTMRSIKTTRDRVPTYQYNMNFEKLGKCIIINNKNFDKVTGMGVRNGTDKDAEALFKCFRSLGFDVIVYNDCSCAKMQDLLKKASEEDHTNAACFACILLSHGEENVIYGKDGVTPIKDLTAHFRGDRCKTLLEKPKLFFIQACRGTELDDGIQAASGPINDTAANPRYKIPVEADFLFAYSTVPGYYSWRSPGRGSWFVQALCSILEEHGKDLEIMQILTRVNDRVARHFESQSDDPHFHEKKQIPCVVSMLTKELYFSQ
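signal = Epi-absorbance of released pNA at 405 nm, two timepoints | assay system = Uncleavable procaspase-7 mutant enzyme | reagent = Ac-DEVD-pNA substrate, 400 µM as added | times = 1 h enzyme–compound preincubation and 2 h substrate reaction, both 25 °C | benchmarks = low DMSO alone, high DMSO plus 5 µM PC-7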
CaV13 ICDI inh – Disruptors of the CACNA1D IQ motif to Ca2+-dependent inactivation inhibitor domain association, primary screening, Förster resonance energy transfer in intact living …; HEK cells, CFP/YFP FRET ICDI-IQ, plate reader, 10 min; percent FRET-ratio fall versus neutral wells; hit rate 0.098% among 340,000; inhibition, % at 12.3 µM;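 active = mean replicate inhibition of at least 30% and at least 1% of replicates passing that level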;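 also: 0% = median of the neutral control wells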
aDG glyco up – increases alpha dystroglycan glycosylation; Pro5-aDG cells, alpha-DG glycosylation AlphaScreen (IIH6); 0% Pro5, 100% B10-LARGE cell signal; activation, % at 10 µM; hit rate 0.22% among 360,000; AID 624168;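 active = activation of at least 8% versus controls, or a plate z-score of at least 8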;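 also: Pro5 are CHO cells carrying HIG-tagged alpha-DG that lacks glycosylation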
GRK2 aptamer HTS – inhibitors of human GRK2 displacing RNA aptamer; P25098; bead flow cytometry, FAM-aptamer displacement from GRK2; inhibition of aptamer binding, % at 10 µM; hit rate 0.59% among 330,000; AID 488847;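 active = inhibition of aptamer binding above 40%, roughly 3 SD of noise, on plates passing a quality check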;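 also: median bead fluorescence of bound FAM aptamer so fluorescent compounds give negative values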
proCasp3 act – activators of human procaspase-3. P42574. recombinant procaspase-3 D3A, Ac-DEVD-pNA absorbance 405 nm. activation, % at 8.5 µM. hit rate 0.11% among 330,000. AID 463141;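 active = activation above the mean of all tested compounds plus 3 SD, cut at about 21% in these data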;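 also: 0% = DMSO alone and 100% = DMSO wells spiked with extra 5 µM PC-3 D3A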
Target sequence (P42574 whole entry D9A/D28A/D175A): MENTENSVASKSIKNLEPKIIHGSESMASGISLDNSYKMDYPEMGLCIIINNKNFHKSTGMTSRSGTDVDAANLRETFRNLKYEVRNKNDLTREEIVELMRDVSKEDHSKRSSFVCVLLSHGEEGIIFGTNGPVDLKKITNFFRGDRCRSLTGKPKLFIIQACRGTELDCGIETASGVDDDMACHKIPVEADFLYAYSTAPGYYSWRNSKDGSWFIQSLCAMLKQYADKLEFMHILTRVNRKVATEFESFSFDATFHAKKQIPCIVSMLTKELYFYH
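Test system: Procaspase-3 D3A mutant; medium: Zinc-free HEPES/NaCl buffer with 0.01% Triton X-100 at pH 7.4; reagent: DEVD-pNA substrate; doses: one concentration, 8.5 µM nominal, 0.8% DMSO; times: 1 h preincubation plus 2 h reaction at 25 °C; signal: Epi-absorbance at 405 nm of released p-nitroaniline, 0 and 120 min; replicates: singlicate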
aDG conf – alpha-DG glycosylation activation, confirmation; AID 651671; shares compounds with aDG glyco up; Pro5-aDG cells, IIH6 AlphaLISA; scaled to LARGE-overexpressing B10 cells as 100%; activation, % at 10 µM (by protocol); hit rate 17% among 600;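 active = activation of at least 7% in one or more replicates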;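 also: cells exposed to compound for two days before detection; 0% = DMSO-treated Pro5 cells and 100% = DMSO-treated B10-LARGE cells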
Starred values were filed as active, the others as inactive. Shown are actives, neighbours in structure and some others; about 1.1% of the full set was active somewhere.

`c1ccc(CCCCc2ccncc2)cc1` gave CaV13 ICDI inh -5 and aDG glyco up 0.
CCn1c(SCC(=O)NC2(C#N)CCCCC2)nc2ccccc2c1=O was read as T cell modulator 410, procasp7 counter 9, CaV13 ICDI inh -6, aDG glyco up 4.0*, GRK2 aptamer HTS 1, proCasp3 act 4 and aDG conf 0.
Cc1nc(C(F)(F)F)ccc1C(=O)N1CCC(C)(C(=O)O)C1 (stereo not drawn) was read as CaV13 ICDI inh -5 and aDG glyco up 0.
Screening COc1ccc(CCN(C)C(=O)c2cc(-c3ccccc3)nc3ccccc23)cc1OC returned T cell modulator 166, CaV13 ICDI inh -6, aDG glyco up 0 and GRK2 aptamer HTS 0.
For CCc1cc(CNC(=O)c2ccc3nc(Cc4ccc(OC)c(OC)c4)oc3c2)on1 the results were T cell modulator 224, procasp7 counter 11, CaV13 ICDI inh -6, aDG glyco up 8.2*, GRK2 aptamer HTS 3, proCasp3 act 8 and aDG conf 2.
`O=C(CCN1CCCCC1)c1ccccc1` gave T cell modulator 406, procasp7 counter 5, CaV13 ICDI inh -7, aDG glyco up 4.7*, GRK2 aptamer HTS 0, proCasp3 act 6 and aDG conf 0.
Screening C[C@@H]1ON(C)[C@H]2C[C@H]3c4cc(N5CCCCC5)ccc4CCN3C[C@@H]12 returned CaV13 ICDI inh -4.
For COc1ccccc1CCC(=O)OCC(=O)c1c(N)n(CC(C)C)c(=O)n(C)c1=O the results were T cell modulator 782, procasp7 counter 1, CaV13 ICDI inh -5, aDG glyco up 6.5*, GRK2 aptamer HTS 0, proCasp3 act -4 and aDG conf -1.
`CSc1cccc(NC(=O)c2cccc3cccnc23)c1` gave T cell modulator 398, procasp7 counter -5, CaV13 ICDI inh -5, aDG glyco up 0, GRK2 aptamer HTS 0 and proCasp3 act 2.
C/[N+]([O-])=C\c1cccc(OCCN2CCN(c3ncc(C(F)(F)F)cc3Cl)CC2)c1 was read as T cell modulator 148, procasp7 counter -1, CaV13 ICDI inh -19, aDG glyco up 0, GRK2 aptamer HTS 0 and proCasp3 act 2.
`COc1ccc(-c2ccc3c(c2)S(=O)(=O)c2cccc(C(=O)NCc4cccc(OC(F)(F)F)c4)c2C3=O)cc1OC` gave T cell modulator 410, procasp7 counter -8, aDG glyco up 18*, GRK2 aptamer HTS 7, proCasp3 act 3 and aDG conf 1.
For COc1ccc(NC(=O)c2cc(OC)c(OC)c(OC)c2)cn1 the results were T cell modulator 423, procasp7 counter -1, CaV13 ICDI inh -9, aDG glyco up 3.7*, GRK2 aptamer HTS 1, proCasp3 act 2 and aDG conf 0.
`O=C(CCc1ccccc1)NC(NC(=S)Nc1cccc(Cl)c1)C(Cl)(Cl)Cl` (stereo not drawn) gave T cell modulator 288, procasp7 counter -5, CaV13 ICDI inh -9, aDG glyco up 7.2*, GRK2 aptamer HTS 0, proCasp3 act -1 and aDG conf 0.
CCCNS(=O)(=O)c1ccc(OCC(=O)NCCC2=CCCCC2)cc1 was read as T cell modulator 252, procasp7 counter 6, CaV13 ICDI inh -7, aDG glyco up 9.1*, GRK2 aptamer HTS 2, proCasp3 act -4 and aDG conf 0.
Screening O=[N+]([O-])c1ccc2nc(SCc3cn4ccccc4n3)[nH]c2c1 returned T cell modulator inactive, procasp7 counter 6, CaV13 ICDI inh -5, aDG glyco up 0, GRK2 aptamer HTS 0 and proCasp3 act -5.
CCCCc1nnc(NC(=O)Cc2ccc(S(=O)(=O)N3CCOCC3)s2)s1 was read as T cell modulator 471, procasp7 counter 3, CaV13 ICDI inh -6, aDG glyco up 0, GRK2 aptamer HTS 0 and proCasp3 act 2.
`Cc1ccc(S(=O)(=O)N2CCOCC2)cc1C(=O)NC1CCCCC1` gave T cell modulator 303, procasp7 counter 1, CaV13 ICDI inh -5, aDG glyco up 50*, GRK2 aptamer HTS 0, proCasp3 act 1 and aDG conf -1.
Screening Cn1cc(CNCC2CCCO2)c(-c2ccc(Oc3ccccc3)cc2)n1 (stereo not drawn) returned T cell modulator 293, procasp7 counter 6, CaV13 ICDI inh -4, aDG glyco up 0, GRK2 aptamer HTS 0 and proCasp3 act 8.
For CN1CCN(C(=O)/C=C/c2ccc(Cl)cc2)CC1 the results were T cell modulator 216, procasp7 counter 4, CaV13 ICDI inh -5, aDG glyco up 0, GRK2 aptamer HTS 1 and proCasp3 act 4.
For CN(C)CCCNS(=O)(=O)c1ccc(NC2CCCCCC2)c([N+](=O)[O-])c1 the results were T cell modulator 181, procasp7 counter -3, CaV13 ICDI inh -2, aDG glyco up 3.3*, GRK2 aptamer HTS 0, proCasp3 act 6 and aDG conf 4.9*.
For CCOC(=O)c1ccc(N2C(=O)c3n[nH]c(C)c3C2c2ccccc2)cc1 (stereo not drawn) the results were T cell modulator 321, procasp7 counter 2, CaV13 ICDI inh -6, aDG glyco up 28*, GRK2 aptamer HTS 4, proCasp3 act -3 and aDG conf -1.
O=C(NCCOc1ccccc1F)C1CC(=O)N(Cc2ccccc2)C1 (stereo not drawn) was read as T cell modulator 561, procasp7 counter 5, CaV13 ICDI inh -6, aDG glyco up 0, GRK2 aptamer HTS 0 and proCasp3 act 7.
`CC[N+](C)(CC)CC(O)COCC1COc2ccccc2O1` (stereo not drawn) gave T cell modulator 152, procasp7 counter -1, CaV13 ICDI inh -2, aDG glyco up 4.6*, GRK2 aptamer HTS 1, proCasp3 act -11 and aDG conf -1.
Screening COCCN(C(=O)CN1CCc2ccccc21)c1c(N)n(Cc2ccccc2)c(=O)[nH]c1=O returned T cell modulator 75, procasp7 counter -7, CaV13 ICDI inh -6, aDG glyco up 0, GRK2 aptamer HTS 0 and proCasp3 act 2.
Cc1cccn2c(=O)c(C(=O)NC3CC(C)CC(C)(C)C3)c(O)nc12 (stereo not drawn) was read as T cell modulator 256, procasp7 counter -1, CaV13 ICDI inh -2, aDG glyco up 3.6*, GRK2 aptamer HTS 2, proCasp3 act -3 and aDG conf 2.

Screening data (PubChem BioAssay)
